Consider 21 molecules from ChEMBL document CHEMBL4024774 (J Med Chem, 2017).

Series [1] deals with Sodium-dependent dopamine transporter (Rattus norvegicus, UniProt P23977). Briefly: Displacement of [3H]WIN35428 from Sprague-Dawley rat brain DAT after 120 mins by liquid scintillation counting method. The gist of the method:
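Rat striatal membranes (male Sprague-Dawley) in sucrose phosphate buffer pH 7.4. […] Terminated by filtration on GF/B filters presoaked in 0.05% PEI, then scintillation counting.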

Series [2] has as its target Sodium-dependent serotonin transporter (Rattus norvegicus, UniProt P31652). Briefly: Displacement of [3H]citalopram from Sprague-Dawley rat brain SERT after 60 mins by liquid scintillation counting method. In outline: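 Male Sprague-Dawley rat brain stem membranes in 50 mM Tris with 120 mM NaCl and 5 mM KCl, pH 7.4. […] Nonspecific binding with 10 μM fluoxetine. Filtered on GF/B filters presoaked in 0.3% PEI, scintillation counted.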

Series [3] can be described thus: Displacement of [3H]nisoxetine from Sprague-Dawley rat brain NET after 180 mins by liquid scintillation counting method. In outline:
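Frontal cortex membranes from male Sprague-Dawley rats in 50 mM Tris, 120 mM NaCl, 5 mM KCl, pH 7.4. […] Nonspecific binding with 1 μM desipramine. Methanol level held constant across tubes. Filtered on GF/B filters in 0.05% PEI.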

Series [4] can be described thus: Inhibition of […] uptake at human DAT […] mutant expressed in African green monkey COS7 cells after 90 mins. The class given is cell-based. In outline:
(§1)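 Whole COS7 cells transiently expressing human DAT WT or the Y156F mutant, washed in ice-cold uptake buffer. Incubated with [³H]WIN 35,428 and inhibitor (1 nM–1 mM, 12 concentrations) at 5 °C to equilibrium (>90 min). Triplicates. Ki from IC50 by nonlinear regression and Cheng–Prusoff. Ratio is Y156F Ki over WT Ki.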

The target in series [5] is T1, Sodium-dependent dopamine transporter (Homo sapiens, UniProt Q01959). Briefly: Inhibition of […] uptake at wild type human DAT expressed in African green monkey COS7 cells after 90 mins. The class given is cell-based. In outline: as §1
The target of series [6] is T1, Sodium-dependent dopamine transporter. The series is described as follows: Inhibition of [3H]DA uptake at wild type human DAT expressed in African green monkey COS7 cells after 5 mins by beta scintillation counting method. It counts as cell-based. The gist of the method:
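COS7 cells transiently transfected with synthetic human DAT and assayed 2 days later. Preincubated with inhibitor (1 nM–1 mM, 12 concentrations) in HEPES uptake buffer pH 7.4 containing ascorbate and a COMT inhibitor. 6–10 nM [³H]DA added for 5 min at rt. Nonspecific uptake with 1 μM nomifensine. Cells lysed in SDS and scintillation counted. Run in triplicate. Ki from IC50 by Cheng–Prusoff.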

Series [7] concerns the target Voltage-gated inwardly rectifying potassium channel KCNH2 (Homo sapiens, UniProt Q12809). Briefly: Displacement of [3H]Dofetilide from human ERG expressed in HEK cells after 180 mins by scintillation counting method. It counts as cell-based.
Series [8] is described as follows: Selectivity ratio of IC50 for human ERG expressed in HEK cells to Ki for Sprague-Dawley rat brain DAT. It counts as cell-based.
The species entered for another series is Homo sapiens. The series is described as follows: Selectivity ratio of Ki for human DAT […] mutant expressed in African green monkey COS7 cells to Ki for wild type human DAT expressed in African green monkey COS7 cells. It counts as cell-based. The gist of the method:
as §1

Another series relates to Liver. The series is described as follows: Metabolic stability in mouse liver microsomes assessed as parent compound remaining at 10 uM after 1 hr in presence of NADPH by LC/MS/MS analysis. The class given is ADME, microsome. In outline: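 Mouse liver microsomes at 0.5 mg/mL with test compound at 10 μM final, in 100 mM potassium phosphate pH 7.4 with an NADPH regenerating system (1.3 mM NADPH). Reaction started by adding microsomes. Controls run without cofactor. Parent remaining measured by LC/MS/MS on a C18 column with formic acid/acetonitrile gradient. Triplicate.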

Series [9] has as its system Mus musculus. The series is described as follows: Decrease in locomotory activity in Swiss Webster mouse at 56 mg/kg, ip after 1 hr relative to control. The arrangement: scale not given: the % may be the effect or the level left. The class given is functional. The gist of the method: (§2)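 Male Swiss Webster mice, ambulatory activity counted in 40 cm³ clear acrylic chambers over a 1 h session with no prior habituation. Drug given i.p. at 1 mL/kg immediately before the session. 6 mice per dose, each used once. Analysed by ANOVA then Dunnett's test against vehicle.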

Series [10] concerns Mus musculus. The series is described as follows: Effect on execution of behavioral task in Swiss Webster mouse assessed as overall group response rate at 0.3 to 30 mg/kg, ip relative to control. The settings on record: in vivo. The class given is organism-based. The gist of the method: (§3)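 Testing began after ≥85% correct responding on 4 consecutive sessions. Test drug given i.p. at 0.1–30 mg/kg, 5 or 30 min before the session, with 10 consecutive responses on either lever reinforced. ED50 taken from a linear fit. Response rate expressed as % of saline. 6 mice.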

The subject of series [11] is Mus musculus. The series is described as follows: Decrease in locomotory activity in Swiss Webster mouse at 3 to 30 mg/kg, ip after 1 hr relative to control. The class given is functional, organism-based. The gist of the method:
as §2

The subject of series [12] is Mus musculus. Briefly: Effect on discriminating cocaine from saline in Swiss Webster mouse assessed as cocaine lever response at 0.3 to 30 mg/kg, ip administered 5 to 30 mins prior to training session relative to control. The class given is functional. The gist of the method:
as §3

Active and inactive are the calls of the source. The rule behind the calls is not given here.

T1 sequence (Q01959 whole entry): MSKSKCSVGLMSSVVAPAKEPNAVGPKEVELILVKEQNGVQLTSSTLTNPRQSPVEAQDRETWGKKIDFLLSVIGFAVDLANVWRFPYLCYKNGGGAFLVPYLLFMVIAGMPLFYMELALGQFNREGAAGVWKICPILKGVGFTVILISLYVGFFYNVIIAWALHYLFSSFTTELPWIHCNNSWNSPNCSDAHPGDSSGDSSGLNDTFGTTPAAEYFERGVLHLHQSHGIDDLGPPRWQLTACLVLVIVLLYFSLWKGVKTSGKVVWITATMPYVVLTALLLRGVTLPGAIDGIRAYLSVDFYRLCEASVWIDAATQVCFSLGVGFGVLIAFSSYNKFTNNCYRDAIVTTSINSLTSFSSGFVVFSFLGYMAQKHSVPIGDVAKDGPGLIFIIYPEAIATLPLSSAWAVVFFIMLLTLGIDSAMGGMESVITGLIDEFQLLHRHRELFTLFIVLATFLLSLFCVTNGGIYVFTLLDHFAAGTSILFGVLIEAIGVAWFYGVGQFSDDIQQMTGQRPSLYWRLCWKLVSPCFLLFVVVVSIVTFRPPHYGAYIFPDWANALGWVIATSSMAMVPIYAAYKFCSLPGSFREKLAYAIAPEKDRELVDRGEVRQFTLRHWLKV
Sodium-dependent serotonin transporter, sequence (P31652 whole entry): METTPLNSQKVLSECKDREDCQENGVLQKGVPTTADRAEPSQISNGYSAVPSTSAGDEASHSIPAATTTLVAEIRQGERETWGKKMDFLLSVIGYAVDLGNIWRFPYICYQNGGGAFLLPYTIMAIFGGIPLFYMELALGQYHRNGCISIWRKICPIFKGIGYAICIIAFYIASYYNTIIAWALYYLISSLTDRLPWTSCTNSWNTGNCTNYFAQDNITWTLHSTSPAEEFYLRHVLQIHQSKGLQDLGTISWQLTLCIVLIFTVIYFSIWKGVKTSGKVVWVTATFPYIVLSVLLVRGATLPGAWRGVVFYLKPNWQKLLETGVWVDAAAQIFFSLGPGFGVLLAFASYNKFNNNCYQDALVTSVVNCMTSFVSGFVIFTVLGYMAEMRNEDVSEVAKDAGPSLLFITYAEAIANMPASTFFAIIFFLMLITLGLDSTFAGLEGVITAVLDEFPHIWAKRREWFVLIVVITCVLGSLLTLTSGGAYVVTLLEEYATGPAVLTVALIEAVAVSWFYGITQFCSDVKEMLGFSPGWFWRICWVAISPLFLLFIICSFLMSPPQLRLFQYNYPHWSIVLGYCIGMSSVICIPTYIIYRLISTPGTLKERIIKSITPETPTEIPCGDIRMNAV
Sodium-dependent dopamine transporter (Rattus norvegicus, UniProt P23977), sequence (P23977 whole entry): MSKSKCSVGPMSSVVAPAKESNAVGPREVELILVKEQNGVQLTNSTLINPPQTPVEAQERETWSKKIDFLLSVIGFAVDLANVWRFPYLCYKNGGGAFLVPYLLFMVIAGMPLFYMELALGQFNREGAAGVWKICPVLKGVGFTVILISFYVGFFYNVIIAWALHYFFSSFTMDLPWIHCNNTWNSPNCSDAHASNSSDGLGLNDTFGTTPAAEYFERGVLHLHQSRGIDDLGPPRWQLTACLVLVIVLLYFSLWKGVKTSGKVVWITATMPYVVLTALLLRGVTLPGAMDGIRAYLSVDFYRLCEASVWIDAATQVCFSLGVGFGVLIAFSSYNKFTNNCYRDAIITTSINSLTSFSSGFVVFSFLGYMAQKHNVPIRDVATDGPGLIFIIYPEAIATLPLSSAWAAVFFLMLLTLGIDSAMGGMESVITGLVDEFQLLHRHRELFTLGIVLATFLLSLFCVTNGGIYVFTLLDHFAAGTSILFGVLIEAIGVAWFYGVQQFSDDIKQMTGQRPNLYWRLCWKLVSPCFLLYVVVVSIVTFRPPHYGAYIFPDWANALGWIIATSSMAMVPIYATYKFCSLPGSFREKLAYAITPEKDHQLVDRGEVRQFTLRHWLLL
Voltage-gated inwardly rectifying potassium channel KCNH2, sequence (Q12809 whole entry): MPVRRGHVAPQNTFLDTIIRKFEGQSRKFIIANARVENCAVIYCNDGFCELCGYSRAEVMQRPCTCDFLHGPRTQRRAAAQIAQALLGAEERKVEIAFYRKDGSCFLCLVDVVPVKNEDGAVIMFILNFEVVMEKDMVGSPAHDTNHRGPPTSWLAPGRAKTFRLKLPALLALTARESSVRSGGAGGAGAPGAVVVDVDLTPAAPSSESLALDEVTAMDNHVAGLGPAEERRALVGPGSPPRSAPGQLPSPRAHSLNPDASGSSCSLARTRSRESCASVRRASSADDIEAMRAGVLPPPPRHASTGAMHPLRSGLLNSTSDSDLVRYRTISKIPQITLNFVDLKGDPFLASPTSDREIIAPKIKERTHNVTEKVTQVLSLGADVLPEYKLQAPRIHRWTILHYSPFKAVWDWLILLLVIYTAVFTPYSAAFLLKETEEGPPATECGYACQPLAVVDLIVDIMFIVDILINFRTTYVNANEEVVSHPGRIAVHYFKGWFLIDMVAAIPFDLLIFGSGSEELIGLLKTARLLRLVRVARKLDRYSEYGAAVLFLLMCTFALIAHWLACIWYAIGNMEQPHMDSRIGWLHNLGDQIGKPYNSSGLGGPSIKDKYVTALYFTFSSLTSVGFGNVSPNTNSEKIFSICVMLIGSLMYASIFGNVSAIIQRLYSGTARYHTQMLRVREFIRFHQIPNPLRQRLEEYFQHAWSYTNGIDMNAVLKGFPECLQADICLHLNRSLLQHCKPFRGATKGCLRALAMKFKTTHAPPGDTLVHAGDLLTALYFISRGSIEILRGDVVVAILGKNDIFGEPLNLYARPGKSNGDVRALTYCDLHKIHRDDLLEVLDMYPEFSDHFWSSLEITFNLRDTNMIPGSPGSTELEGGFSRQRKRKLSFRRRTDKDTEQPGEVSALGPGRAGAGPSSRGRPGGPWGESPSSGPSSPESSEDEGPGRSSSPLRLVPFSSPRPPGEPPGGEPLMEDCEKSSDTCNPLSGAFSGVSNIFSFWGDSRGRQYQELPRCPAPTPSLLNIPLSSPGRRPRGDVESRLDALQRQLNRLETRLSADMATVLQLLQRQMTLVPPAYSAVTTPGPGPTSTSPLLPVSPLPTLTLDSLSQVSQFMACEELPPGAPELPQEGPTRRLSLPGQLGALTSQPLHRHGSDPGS

Regarding `Cc1ccc(-c2cc([C@@H]3C4CCC(C[C@@H]3OC(c3ccc(F)cc3)c3ccc(F)cc3)N4C)on2)cc1` (mixture of isomers), the Ki in series [1] was determined as 93.5 nM; in series [2], 4410 nM; in series [3] it was 2710 nM.
In the case of `CC(C)[C@@H](N)CN1C2CCC1CC(NC(c1ccc(F)cc1)c1ccc(F)cc1)C2` (stereo partly drawn), the results for the inhibition constant Ki in series [1], in [2] and in series [3] were 21 nM, 5400 nM and 2350 nM, respectively.
Turning to `CCOC(=O)[C@@H]1C2CCC(C[C@@H]1OC(c1ccc(F)cc1)c1ccc(F)cc1)N2CCc1c[nH]c2ccccc12` (mixture of isomers), the Ki in [4] was found to be 1080 nM; in series [5], 147 nM; in series [1], 26.1 nM; in series [2] it was 746 nM; in series [3], 1450 nM; in series [6] it was 944 nM.
As to `Fc1ccc(C(NC2CC3CCC(C2)N3CCN2CCCCC2)c2ccc(F)cc2)cc1` (stereo not drawn), the Ki in series [1] came out at 10.6 nM; in [2] it was 3780 nM; in series [3] it was 612 nM.
As for `CN(C)CCN1C2CCC1CC(NC(c1ccc(F)cc1)c1ccc(F)cc1)C2` (stereo not drawn), the inhibition constant (Ki) in [4] came to 202 nM; in [5], 16 nM; in series [1] it was 14.3 nM; in series [2], 12000 nM; in series [3], 4010 nM; in [6] it was 40 nM. Further, the concentration for half-maximal inhibition (IC50) in [7] was 5480 nM. For the same molecule, the Selectivity ratio in series [8] is 383. Further, the Ratio Ki in the series filed under Homo sapiens worked out at 20.
In the case of `CN1C2CCC1[C@@H](c1cc(-c3ccc(F)cc3)no1)[C@@H](OC(c1ccc(F)cc1)c1ccc(F)cc1)C2` (mixture of isomers), the inhibition constant (Ki) amounted to 69.2 nM in series [1], 2990 nM in [2] and 1640 nM in [3].
With `CCOC(=O)[C@@H]1C2CCC(C[C@@H]1OC(c1ccc(F)cc1)c1ccc(F)cc1)N2C[C@H](N)C(C)C` (mixture of isomers), the Ki is 1560 nM in series [4]; 221 nM in [5]; 53.8 nM in series [1]; 1370 nM in [2]; 4470 nM in series [3]; 1050 nM in series [6]. Further, the Ratio Ki in the series filed under Homo sapiens turned out to be 7.1.
In the case of `NCCN1C2CCC1CC(OC(c1ccc(F)cc1)c1ccc(F)cc1)C2` (stereo not drawn), the results for the Ki in series [1], in series [2] and in series [3] were 5.59 nM, 4600 nM and 1420 nM, respectively.
As for `Cc1ccc(-c2cc(C3C(c4ccc(Cl)cc4)CC4CCC3N4C)on2)cc1` (stereo not drawn), the inhibition constant Ki in [4] was found to be 140 nM; in series [5], 35 nM; in series [1], 10.7 nM; in [2], 23500 nM; in [3], 1170 nM; in series [6], 16 nM. Besides, the Ratio Ki in the series listed under Homo sapiens was determined as 4.
With `Fc1ccc(C(OC2CC3CCC(C2)N3CCN2CCCCC2)c2ccc(F)cc2)cc1` (stereo not drawn), the Ki in series [1] was found to be 13.2 nM; in [2] it was 1460 nM; in [3], 370 nM.
Regarding `CN1C2CCC1[C@@H](c1cc(-c3ccccc3)no1)[C@@H](OC(c1ccc(F)cc1)c1ccc(F)cc1)C2` (mixture of isomers), the Ki in series [4] is 3490 nM; in series [5], 1480 nM; in [1], 60.8 nM; in [2] it was 3830 nM; in series [3], 1100 nM; in series [6], 1300 nM. For the same molecule, in the series listed under Homo sapiens, the Ratio Ki stood at 2.4.
`CCOC(=O)[C@@H]1C2CCC(C[C@@H]1OC(c1ccc(F)cc1)c1ccc(F)cc1)N2CC1CC1` (mixture of isomers): the Ki in series [1] worked out at 12 nM; in series [2] it was 3730 nM; in [3] it was 555 nM.
`CN(C)CCN1C2CCC1CC(OC(c1ccc(F)cc1)c1ccc(F)cc1)C2` (stereo not drawn): the Ki worked out at 63 nM in series [4]; 10 nM in [5]; 12 nM in [1]; 3150 nM in [2]; 933 nM in series [3]; 47 nM in series [6]. The IC50 in series [7] came out at 8230 nM. In addition, the Selectivity ratio in series [8] stood at 686. For the same molecule, the Ratio Ki in the series filed under Homo sapiens came to 6.3. Further, the Stability in the series with Liver was found to be 88%. In addition, the Activity is on record as 14% with Mus musculus [9], below 50% in the series on Mus musculus [10] and 23% in the series on Mus musculus [12]. Moreover, in the series on Mus musculus [11], the result was Active.
In the case of `Fc1ccc(C(OC2CC3CCC(C2)N3CC2CC2)c2ccc(F)cc2)cc1` (stereo not drawn), the Ki turned out to be 24.6 nM in series [1], 1420 nM in [2] and 1640 nM in series [3]. The same molecule registered a half-maximal inhibitory concentration (IC50) in series [7] of 3960 nM. In addition, the Selectivity ratio in series [8] was 161.
With `CN1C2CCC1[C@@H](c1cc(-c3ccccc3)no1)C(OC(c1ccc(F)cc1)c1ccc(F)cc1)C2` (single isomer, unassigned), the Ki amounted to 183 nM in [4]; 28 nM in [5]; 14.4 nM in series [1]; 1320 nM in series [2]; 413 nM in [3]; 212 nM in [6]. For the same molecule, the Ratio Ki in the series listed under Homo sapiens came to 6.5.
As to `C=C[C@@H]1C2CCC(C[C@@H]1OC(c1ccc(F)cc1)c1ccc(F)cc1)N2CCN(C)C` (mixture of isomers), the Ki in [1] stood at 13.5 nM; in [2] it was 5100 nM.
On to `Fc1ccc(C(OC2CC3CCC(C2)N3CCc2c[nH]c3ccccc23)c2ccc(F)cc2)cc1` (stereo not drawn), for which the inhibition constant Ki amounted to 1700 nM in [4]; 253 nM in series [5]; 29.2 nM in [1]; 490 nM in [2]; 7350 nM in series [3]. In addition, the Ratio Ki in the series listed under Homo sapiens was 6.7.
For `CN1C2CCC1[C@@H](c1cc(-c3ccc(Cl)cc3)no1)[C@@H](OC(c1ccc(F)cc1)c1ccc(F)cc1)C2` (mixture of isomers), the inhibition constant (Ki) in series [1] is 66.6 nM; in [2], 756 nM; in series [3] it was 1580 nM.
On to `Cc1ccc(C2CC3CCC(C2c2cc(-c4ccc(Cl)cc4)no2)N3C)cc1` (stereo not drawn), for which the Ki in series [4] amounted to 242 nM; in series [5], 27 nM; in series [1], 8.55 nM; in series [2] it was 29100 nM; in [3] it was 887 nM; in series [6], 9.7 nM. In addition, the Ratio Ki in the series filed under Homo sapiens was found to be 9.
Turning to `CC(C)[C@@H](N)CN1C2CCC1CC(OC(c1ccc(F)cc1)c1ccc(F)cc1)C2` (stereo partly drawn), the inhibition constant (Ki) in series [4] stood at 307 nM; in series [5], 81 nM; in series [1], 13.2 nM; in series [2], 3870 nM; in [3] it was 2130 nM; in [6], 133 nM. Also, the Selectivity ratio in series [8] is 345. Besides, the Ratio Ki in the series filed under Homo sapiens was determined as 3.8.
In the case of `CCCCN1C2CCC1CC(NC(c1ccc(F)cc1)c1ccc(F)cc1)C2` (stereo not drawn), the figures for the Ki in series [4], in [5] and in series [6] were 355 nM, 24 nM and 62 nM, respectively. In addition, the Ratio Ki in the series listed under Homo sapiens was found to be 15.
